PMC2697266 (Nature, 2009)

Experiments:
[1] = tested on: mice transplanted with transduced bone marrow progenitors; assay: Murine bone marrow transplantation leukemogenic assay; assay type: in vivo; conditions: 12 mice
Outline: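 Lin- marrow from femur and tibia (balb/C or b/6) was prestimulated 2-3 days with SCF, 5ng/mL FLT3 ligand, IL3 and IL6. Cells were infected with MSCV retrovirus encoding 3xFLAG fusion or empty vector. 100,000 cells were injected via tail vein into sublethally irradiated syngeneic mice, 12 per group, and leukemia kinetics were followed.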

[2] = tested on: WDR5, RBBP5, and MLL2 on Hoxa9; assay: ChIP, WDR5, RBBP5 and MLL2 on Hoxa9; assay type: cell-based, murine; conditions: marrow progenitors 15 days after transduction; qualitative
Outline: (§1)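 Mouse Lin- marrow cells were cytokine-stimulated, retrovirally transduced, selected with 1μg/mL puromycin and kept in SCF-only medium. ChIP used 1∼2 million cells for histone marks and 2∼3 million for other factors (p300 antibody 10μg). Equal nonspecific IgG served as antibody control and Chr8Int as negative locus. Triplicate SYBR qPCR gave % of input and fold over IgG.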

[3] = tested on: Ezh2 or Suz12, H3K27me3 at Hox-A clusters; assay: ChIP, polycomb factors and H3K27me3 at Hox-A cluster; assay type: cell-based, murine; conditions: NJL-infected progenitors, qualitative
Outline: as §1

H3K4me3 or H3 = assay: CoIP in transiently transfected 293 cells; assay type: binding; conditions: qualitative
Outline: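 Nuclei underwent limited micrococcal nuclease digestion to release mainly mononucleosomes, and insoluble material was removed by centrifugation. Supernatant was incubated with FLAG- or HA-agarose, or with magnetic beads coupled to anti-H3K4me3 or control antibodies. After extensive washing, precipitated proteins were analysed by immunoblot.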

p300 on Hoxa9 = assay: ChIP, p300 recruitment on Hoxa9; assay type: cell-based, murine; conditions: 15 days after transduction; qualitative
Outline: as §1

H3K27ac on Hoxa9 = assay: ChIP, Hoxa9-associated H3 acetylation; assay type: cell-based, murine; conditions: marrow progenitors 15 days after transduction, NJL-transduced cells
Outline: as §1

B1: NJL: NUP98 amino acids 1-514 fused to amino acids 1489-1690 of JARID1A transcript variant 1 (protein)
chain: MFNKSFGTPFGGGTGGFGTTSTFGQNTGFGTTSGGAFGTSAFGSSNNTGGLFGNSQTKPGGLFGTSSFSQPATSTSTGFGFGTSTGTANTLFGTASTGTSLFSSQNNAFAQNKPTGFGNFGTSTSSGGLFGTTNTTSNPFGSTSGSLFGPSSFTAAPTGTTIKFNPPTGTDTMVKAGVSTNISTKHQCITAMKEYESKSLEELRLEDYQANRKGPQNQVGAGTTTGLFGSSPATSSATGLFSSSTTNSGFAYGQNKTAFGTSTTGFGTNPGGLFGQQNQQTTSLFSKPFGQATTTQNTGFSFGNTSTIGQPSTNTMGLFGVTQASQPGGLFGTATNTSTGTAFGTGTGLFGQTNTGFGAVGSTLFGNNKLTTFGSSTTSAPSFGTTSGGLFGNKPTLTLGTNTNTSNFGFGTNTSGNSIFGSKPAPGTLGTGLGAGFGTALGAGQASLFGNNQPKIGGPLGTGAFGAPGFNTTTATLGFGAPQAPVALTDPNASAAQQAVLQQHINSLTYSPFGMEEKPLKVKGKDSSEKKRKRKLEKVEQLFGEGKQKSKELKKMDKPRKKKLKLGADKSKELNKLAKKLAKEEERKKKKEKAAAAKVELVKESTEKKREKKVLDIPSKYDWSGAEESDDENAVCAAQNCQRPCKDKVDWVQCDGGCDEWFHQVCVGVSPEMAENEDYICINCAKKQGPVSPGPAPPPSFIMSYKLPMEDLKETS
modifications: left off: 3xFLAG, N-terminal, kept
- average time to death of AML [1]: 69 days
- WDR5, RBBP5, and MLL2 on Hoxa9 [2]: high levels
- restriction of polycomb factors (Ezh2 or Suz12) [3]: restricted within Hoxa11-a13
- association with H3K4me3 or H3 (H3K4me3 or H3): associated with H3K4me3 or H3
- p300 recruitment on Hoxa9 (p300 on Hoxa9): recruitment of p300
- elevation of H3K27ac on Hoxa9 (H3K27ac on Hoxa9): > 2,000 fold
